ChEMBL document CHEMBL5724801, “EUbOPEN Chemogenomics Library - Multiplex” (2024)
Several values for one entry are separate records, joined by “and”; a condition that tells them apart may be missing. Equal entries are not always repeated.

Test system: HEK-293T
Assay: Multiplex assay against HEK293T
Assay type: toxicity, cell-based
Conditions: human
Summary of the method: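 Live cells were stained at seeding with Hoechst33342, BioTracker Green Microtubule Cytoskeleton Dye, MitoTracker Red and Annexin V Alexa Fluor 680. Following compound addition, they were imaged on a CQ1 microscope at 37°C and 5% CO2 and gated by CellPathfinder machine learning into Hoechst high-intensity objects or normal cells, with normal cells split into healthy, pyknosed or fragmented nuclei and pyknosed cells into mitotic or apoptotic. Tubulin, mitochondrial-mass and membrane-permeability phenotypes are per cents of healthy-nucleus cells.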

[1] = 12 h, 1 µM, compound concentration 1 uM
[2] = 12 h, 10 µM, compound concentration 10 uM
[3] = 24 h, 1 µM, compound concentration 1 uM
[4] = 24 h, 10 µM, compound concentration 10 uM
[5] = 48 h, 1 µM, compound concentration 1 uM
[6] = 48 h, 10 µM, compound concentration 10 uM

In the case of `CC(N)C1CCC(C(=O)Nc2ccncc2)CC1` (stereo not given), the “Population Apoptotic (%)” value [1] is reported as 7.48% and 4.2%, the “Population Fragmented Nuclei (%)” value [1] is reported as 1.19% and 1.23% and the “Population Healthy Nuclei (%)” value [1] is reported as 63.72% and 25.31%. For the same molecule, the “Population Hoechst High Intensity Objects (%)” value [1] was 0.48% and 0%, the “Population Membrane Permeable-Phenotype (%)” value [1] was 0% and the “Population Mitotic Cells (%)” value [1] was 92.52% and 95.8%. The “Population Normal (%)” value [1] was 99.52% and 100%, the “Population Pyknosed Nuclei (%)” value [1] was 35.08% and 73.46% and the “Total Cell Count” value [1] was 421 and 162. The “Population Fragmented Nuclei (%)” value [2] was 1.2% and 1.9%, the “Population Healthy Nuclei (%)” value [2] was 60.28% and 29.75% and the “Population Hoechst High Intensity Objects (%)” value [2] was 0%. The “Population Membrane Permeable-Phenotype (%)” value [2] was 0.99% and 4.26%, the “Population Mitochondria Different-Phenotype (%)” value [2] was 27.81% and 17.02% and the “Population Mitotic Cells (%)” value [2] was 96.37% and 83.33%. The “Population Normal (%)” value [2] was 100%, the “Population Pyknosed Nuclei (%)” value [2] was 38.52% and 68.35% and the “Population Apoptotic (%)” value [3] was 2.15% and 8.97%. For the same molecule, the “Population Fragmented Nuclei (%)” value [3] was 1.77% and 1.69%, the “Population Healthy Nuclei (%)” value [3] was 83.28% and 54.49% and the “Population Hoechst High Intensity Objects (%)” value [3] was 0.16% and 1.11%. For the same molecule, the “Population Membrane Permeable-Phenotype (%)” value [3] was 0.97% and 3.09%, the “Population Mitochondria Different-Phenotype (%)” value [3] was 6.76% and 5.15% and the “Population Mitotic Cells (%)” value [3] was 97.85% and 91.03%. For the same molecule, the “Population Normal (%)” value [3] was 99.84% and 98.89%, the “Population Pyknosed Nuclei (%)” value [3] was 14.95% and 43.82% and the “Population Tubulin-Different-Phenotype (%)” value [3] was 6.56% and 4.12%. The “Population Apoptotic (%)” value [4] was 4.95% and 13.95%, the “Population Fragmented Nuclei (%)” value [4] was 1.78% and 1.58% and the “Population Healthy Nuclei (%)” value [4] was 73.29% and 53.16%. The “Population Hoechst High Intensity Objects (%)” value [4] was 0% and 0.52%, the “Population Membrane Permeable-Phenotype (%)” value [4] was 0.19% and 2.97% and the “Population Mitochondria Different-Phenotype (%)” value [4] was 6.17% and 6.93%. For the same molecule, the “Population Mitotic Cells (%)” value [4] was 95.05% and 86.05%, the “Population Normal (%)” value [4] was 100% and 99.48% and the “Population Pyknosed Nuclei (%)” value [4] was 24.93% and 45.26%. For the same molecule, the “Population Tubulin-Different-Phenotype (%)” value [4] was 3.36% and 1.98%, the “Population Apoptotic (%)” value [5] was 7.52% and 3.77% and the “Population Fragmented Nuclei (%)” value [5] was 2.72% and 1.86%. For the same molecule, the “Population Healthy Nuclei (%)” value [5] was 86.94% and 78.44%, the “Population Hoechst High Intensity Objects (%)” value [5] was 0% and 0.74% and the “Population Membrane Permeable-Phenotype (%)” value [5] was 3.76% and 2.84%. The “Population Mitochondria Different-Phenotype (%)” value [5] was 10.11% and 9.95%, the “Population Mitotic Cells (%)” value [5] was 92.48% and 96.23% and the “Population Normal (%)” value [5] was 100% and 99.26%. For the same molecule, the “Population Pyknosed Nuclei (%)” value [5] was 10.34% and 19.7%, the “Population Fragmented Nuclei (%)” value [6] was 1.32% and 1.83% and the “Population Healthy Nuclei (%)” value [6] was 88.05% and 71.1%. For the same molecule, the “Population Hoechst High Intensity Objects (%)” value [6] was 0% and 0.91%, the “Population Membrane Permeable-Phenotype (%)” value [6] was 2.25% and 0.65% and the “Population Mitochondria Different-Phenotype (%)” value [6] was 9.07% and 6.45%. For the same molecule, the “Population Mitotic Cells (%)” value [6] was 96.89% and 81.36%, the “Population Normal (%)” value [6] was 100% and 99.09% and the “Population Pyknosed Nuclei (%)” value [6] was 10.63% and 27.06%. The “Population Tubulin-Different-Phenotype (%)” value [6] was 0.3% and 9.68%.

`CCC(=N\O)/C(C)=C/c1ccc(F)cc1` [A-079] was tested, and the “Population Apoptotic (%)” value [1] was 11.21% and 9.93%, the “Population Fragmented Nuclei (%)” value [1] was 3.75% and 3.83% and the “Population Hoechst High Intensity Objects (%)” value [1] was 0%. For the same molecule, the “Population Membrane Permeable-Phenotype (%)” value [1] was 0% and 2.86%, the “Population Mitochondria Different-Phenotype (%)” value [1] was 29.63% and 22.86% and the “Population Mitotic Cells (%)” value [1] was 88.79% and 90.07%. The “Population Normal (%)” value [1] was 100%, the “Population Pyknosed Nuclei (%)” value [1] was 31.1% and 77.05% and the “Total Cell Count” value [1] was 373 and 183. The “Population Apoptotic (%)” value [2] was 7.79% and 9.52%, the “Population Fragmented Nuclei (%)” value [2] was 0.57% and 1.59% and the “Population Hoechst High Intensity Objects (%)” value [2] was 0.28% and 0.79%. For the same molecule, the “Population Membrane Permeable-Phenotype (%)” value [2] was 0.51% and 0%, the “Population Mitotic Cells (%)” value [2] was 92.21% and 90.48% and the “Population Normal (%)” value [2] was 99.72% and 99.21%. For the same molecule, the “Population Pyknosed Nuclei (%)” value [2] was 43.87% and 83.33%, the “Total Cell Count” value [2] was 352 and 127 and the “Population Apoptotic (%)” value [3] was 14.77% and 10.19%. For the same molecule, the “Population Fragmented Nuclei (%)” value [3] was 4.65% and 2.11%, the “Population Healthy Nuclei (%)” value [3] was 80.21% and 41.05% and the “Population Hoechst High Intensity Objects (%)” value [3] was 0%. The “Population Membrane Permeable-Phenotype (%)” value [3] was 1.72% and 1.28%, the “Population Mitochondria Different-Phenotype (%)” value [3] was 15.02% and 6.41% and the “Population Mitotic Cells (%)” value [3] was 85.23% and 89.81%. The “Population Normal (%)” value [3] was 100%, the “Population Tubulin-Different-Phenotype (%)” value [3] was 7.73% and 3.85% and the “Population Apoptotic (%)” value [4] was 13.24% and 15.38%. The “Population Fragmented Nuclei (%)” value [4] was 1.47% and 1.14%, the “Population Healthy Nuclei (%)” value [4] was 73.48% and 39.77% and the “Population Hoechst High Intensity Objects (%)” value [4] was 0.18% and 0.56%. For the same molecule, the “Population Membrane Permeable-Phenotype (%)” value [4] was 0.75% and 0%, the “Population Mitochondria Different-Phenotype (%)” value [4] was 16.04% and 8.57% and the “Population Mitotic Cells (%)” value [4] was 86.76% and 84.62%. For the same molecule, the “Population Normal (%)” value [4] was 99.82% and 99.44%, the “Population Pyknosed Nuclei (%)” value [4] was 25.05% and 59.09% and the “Population Apoptotic (%)” value [5] was 8.9% and 17.46%. For the same molecule, the “Population Fragmented Nuclei (%)” value [5] was 5.91% and 2.96%, the “Population Healthy Nuclei (%)” value [5] was 84.62% and 78.4% and the “Population Hoechst High Intensity Objects (%)” value [5] was 0% and 0.29%. The “Population Membrane Permeable-Phenotype (%)” value [5] was 6.52% and 3.4%, the “Population Mitochondria Different-Phenotype (%)” value [5] was 8.82% and 9.06% and the “Population Mitotic Cells (%)” value [5] was 91.1% and 82.54%. For the same molecule, the “Population Normal (%)” value [5] was 100% and 99.71%, the “Population Pyknosed Nuclei (%)” value [5] was 9.47% and 18.64% and the “Population Apoptotic (%)” value [6] was 8.2% and 20.78%. The “Population Fragmented Nuclei (%)” value [6] was 3.08% and 0.64%, the “Population Healthy Nuclei (%)” value [6] was 85.54% and 50% and the “Population Hoechst High Intensity Objects (%)” value [6] was 0% and 0.64%. For the same molecule, the “Population Membrane Permeable-Phenotype (%)” value [6] was 3.82% and 1.28%, the “Population Mitochondria Different-Phenotype (%)” value [6] was 18.43% and 25.64% and the “Population Mitotic Cells (%)” value [6] was 91.8% and 79.22%. For the same molecule, the “Population Normal (%)” value [6] was 100% and 99.36%.

With `CC(C)[C@H](C(=O)Nc1ccc(C(=O)NO)cc1)c1ccccc1` [AR-42] the “Population Apoptotic (%)” value [1] was 11.9% and 3.88%, the “Population Fragmented Nuclei (%)” value [1] was 1.31% and 2.38% and the “Population Healthy Nuclei (%)” value [1] was 54.83% and 20.83%. For the same molecule, the “Population Hoechst High Intensity Objects (%)” value [1] was 0% and 0.59%, the “Population Membrane Permeable-Phenotype (%)” value [1] was 0.95% and 0% and the “Population Mitochondria Different-Phenotype (%)” value [1] was 22.38% and 11.43%. The “Population Mitotic Cells (%)” value [1] was 88.1% and 96.12%, the “Population Normal (%)” value [1] was 100% and 99.41% and the “Population Pyknosed Nuclei (%)” value [1] was 43.86% and 76.79%. The “Total Cell Count” value [1] was 383 and 169, the “Population Apoptotic (%)” value [2] was 11.02% and 12.75% and the “Population Fragmented Nuclei (%)” value [2] was 2.96% and 3.72%. For the same molecule, the “Population Hoechst High Intensity Objects (%)” value [2] was 0.37% and 0%, the “Population Membrane Permeable-Phenotype (%)” value [2] was 0% and 3.12% and the “Population Mitotic Cells (%)” value [2] was 88.98% and 87.25%. For the same molecule, the “Population Normal (%)” value [2] was 99.63% and 100%, the “Population Pyknosed Nuclei (%)” value [2] was 43.7% and 79.26% and the “Population Tubulin-Different-Phenotype (%)” value [2] was 5.56% and 9.38%. For the same molecule, the “Total Cell Count” value [2] was 271 and 188, the “Population Apoptotic (%)” value [3] was 31.4% and 16.41% and the “Population Fragmented Nuclei (%)” value [3] was 3.26% and 2.2%. For the same molecule, the “Population Healthy Nuclei (%)” value [3] was 63.86% and 27.47%, the “Population Hoechst High Intensity Objects (%)” value [3] was 0% and the “Population Membrane Permeable-Phenotype (%)” value [3] was 0.43% and 0%. The “Population Mitochondria Different-Phenotype (%)” value [3] was 22.55% and 10%, the “Population Mitotic Cells (%)” value [3] was 68.6% and 83.59% and the “Population Normal (%)” value [3] was 100%. The “Population Pyknosed Nuclei (%)” value [3] was 32.88% and 70.33%, the “Population Tubulin-Different-Phenotype (%)” value [3] was 18.3% and 14% and the “Total Cell Count” value [3] was 368 and 182. The “Population Apoptotic (%)” value [4] was 25.32% and 20.83%, the “Population Fragmented Nuclei (%)” value [4] was 1.5% and 2.78% and the “Population Healthy Nuclei (%)” value [4] was 68.8% and 30.56%. The “Population Hoechst High Intensity Objects (%)” value [4] was 0% and 0.55%, the “Population Membrane Permeable-Phenotype (%)” value [4] was 1.09% and 1.82% and the “Population Mitochondria Different-Phenotype (%)” value [4] was 14.21% and 14.55%. The “Population Mitotic Cells (%)” value [4] was 74.68% and 79.17%, the “Population Normal (%)” value [4] was 100% and 99.45% and the “Population Pyknosed Nuclei (%)” value [4] was 29.7% and 66.67%. The “Population Tubulin-Different-Phenotype (%)” value [4] was 2.73% and 3.64%, the “Total Cell Count” value [4] was 266 and 181 and the “Population Apoptotic (%)” value [5] was 38.66% and 18.09%. For the same molecule, the “Population Fragmented Nuclei (%)” value [5] was 3.58% and 2.58%, the “Population Healthy Nuclei (%)” value [5] was 60.9% and 36.77% and the “Population Hoechst High Intensity Objects (%)” value [5] was 1.18% and 0%. The “Population Membrane Permeable-Phenotype (%)” value [5] was 0.49% and 3.51%, the “Population Mitochondria Different-Phenotype (%)” value [5] was 58.33% and 29.82% and the “Population Mitotic Cells (%)” value [5] was 61.34% and 81.91%. For the same molecule, the “Population Normal (%)” value [5] was 98.82% and 100%, the “Population Pyknosed Nuclei (%)” value [5] was 35.52% and 60.65% and the “Population Tubulin-Different-Phenotype (%)” value [5] was 21.57% and 47.37%. The “Total Cell Count” value [5] was 339 and 155, the “Population Apoptotic (%)” value [6] was 22.22% and 36.27% and the “Population Fragmented Nuclei (%)” value [6] was 2.93% and 2.55%. For the same molecule, the “Population Healthy Nuclei (%)” value [6] was 66.95% and 32.48%, the “Population Hoechst High Intensity Objects (%)” value [6] was 0.42% and 0% and the “Population Membrane Permeable-Phenotype (%)” value [6] was 5% and 3.92%. The “Population Mitochondria Different-Phenotype (%)” value [6] was 22.5% and 11.76%, the “Population Mitotic Cells (%)” value [6] was 77.78% and 63.73% and the “Population Normal (%)” value [6] was 99.58% and 100%. For the same molecule, the “Population Pyknosed Nuclei (%)” value [6] was 30.13% and 64.97%, the “Population Tubulin-Different-Phenotype (%)” value [6] was 9.38% and 15.69% and the “Total Cell Count” value [6] was 240 and 157.
